Test results taken from ChEMBL document CHEMBL1157419, “Bioactive isocoumarins isolated from the endophytic fungus Microdochium bolleyi” (2008).

How the values were obtained:
[Chlorella] fusca = Antimicrobial activity against Chlorella fusca by agar diffusion method; type: functional, Scenedesmus fuscus
How it was run: (§1)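 Test substance dissolved in acetone at 1 mg/mL, and 50 µL (50 µg) pipetted onto a sterile 9 mm filter disk. Disk laid on MPY agar, then sprayed with a suspension of the fungus M. violaceum or the alga C. fusca. Acetone tested as a solvent control.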

Escherichia coli = experiment: Antimicrobial activity against Escherichia coli by agar diffusion method; type: functional
How it was run: (§2)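 Test substance dissolved in acetone at 1 mg/mL, and 50 µL (50 µg) applied to a sterile 9 mm filter disk. Disk placed on NB agar, then sprayed with a suspension of the test bacterium (E. coli Gram-negative; B. megaterium Gram-positive). Acetone run as a solvent control.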

Microbotryum violaceum = experiment: Antimicrobial activity against Microbotryum violaceum by agar diffusion method; type: functional; how it was run: as §1
Priestia megaterium = experiment: Antimicrobial activity against Bacillus megaterium by agar diffusion method; type: functional; how it was run: as §2

COc1cc2c(c(O)c1OC)C(=O)O[C@@H]1C[C@H](C[C@@H](C)O)O[C@H]21
inhibition zone (IZ) ([Chlorella] fusca): 6 mm | inhibition zone (IZ) (Escherichia coli): 0 mm | inhibition zone (IZ) (Microbotryum violaceum): 7 mm | inhibition zone (IZ) (Priestia megaterium): 0 mm

COc1cc2c(c(O)c1OC)C(=O)O[C@@H]1C[C@H](C[C@H](C)O)O[C@H]21
inhibition zone (IZ) ([Chlorella] fusca): 10 mm | inhibition zone (IZ) (Escherichia coli): 8 mm | inhibition zone (IZ) (Microbotryum violaceum): 9 mm | inhibition zone (IZ) (Priestia megaterium): 6 mm

CCC[C@H]1C[C@H]2OC(=O)c3c(cc(OC)c(OC)c3O)[C@H]2O1 [MONOCERIN]
inhibition zone (IZ) ([Chlorella] fusca): 8 mm | inhibition zone (IZ) (Escherichia coli): 10 mm | inhibition zone (IZ) (Microbotryum violaceum): 23 mm | inhibition zone (IZ) (Priestia megaterium): 6 mm

CN(C)[C@@H]1C(O)=C(C(N)=O)C(=O)[C@@]2(O)C(O)=C3C(=O)c4c(O)cccc4[C@@](C)(O)[C@H]3C[C@@H]12 [TETRACYCLINE]
inhibition zone (IZ) ([Chlorella] fusca): 0 mm | inhibition zone (IZ) (Escherichia coli): 18 mm | inhibition zone (IZ) (Microbotryum violaceum): 10 mm | inhibition zone (IZ) (Priestia megaterium): 18 mm

NYSTATIN
inhibition zone (IZ) ([Chlorella] fusca; Scenedesmus fuscus): 20 mm | inhibition zone (IZ) (Escherichia coli): 0 mm | inhibition zone (IZ) (Microbotryum violaceum): 0 mm | inhibition zone (IZ) (Priestia megaterium): 0 mm

C[C@@H]1C[C@@H]([C@H](O)CC2CC(=O)NC(=O)C2)C(=O)[C@@H](C)C1 [CYCLOHEXIMIDE]
inhibition zone (IZ) ([Chlorella] fusca): 50 mm | inhibition zone (IZ) (Escherichia coli): 0 mm | inhibition zone (IZ) (Microbotryum violaceum): 35 mm | inhibition zone (IZ) (Priestia megaterium): 0 mm

CCC[C@@H](O)C[C@H]1OC(=O)c2c(cc(OC)c(OC)c2O)[C@H]1O
inhibition zone (IZ) ([Chlorella] fusca): 10 mm | inhibition zone (IZ) (Escherichia coli): 10 mm | inhibition zone (IZ) (Microbotryum violaceum): 9 mm | inhibition zone (IZ) (Priestia megaterium): 7 mm
